These results are taken from ChEMBL document CHEMBL1143299, “Synthesis and biological activity of novel shikonin analogues” (Bioorg Med Chem Lett, 2009).

The source made the active and inactive calls. The calls are words filed in the database; no cut-off is given here.

Type in all cases: functional, cell-based
Test [1] concerns HL-60. Briefly: Cytotoxicity against human HL60 cells by MTT assay. The method, boiled down: (§1)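 IC50 from three independent experiments; growth inhibition read by SRB (adherent lines) or MTT (HL60, K562).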
In general terms: Tetrazolium dyes change colour on reduction, which living cells bring about.

The subject of test [2] is HeLa. Briefly: Cytotoxicity agaisnt human HeLa cells by SRB assay. The method, boiled down:
as §1
On the technique in general: The SRB assay estimates cell density from bound dye.

The subject of test [3] is MDA-MB-231. Briefly: Reduction of hypoxia-induced HIF1alpha accumulation in human MDA-MB-231 cells at 10 uM by Western blotting analysis. The method, boiled down: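 MDA-MB-231 cells (5 × 10⁵) treated at 10 µM, held in hypoxia (1% O₂) for 10 h, then lysed in 1× SDS loading buffer (pH 6.8 Tris–HCl, DTT, SDS) and boiled. Equal lysate amounts run on 10% SDS–PAGE, transferred to nitrocellulose, probed for HIF-1α and β-actin with HRP secondary antibodies, detected by ECL. Representative of three independent experiments.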
(A western blot detects proteins with antibodies after separation by electrophoresis.)

Test [4] deals with K562. Briefly: Cytotoxicity agaisnt human K562 cells by MTT assay. The method, boiled down: as §1
The subject of test [5] is MDA-MB-231. Nature of the test: Cytotoxicity agaisnt human MDA-MB-231 cells by SRB assay. A digest of the protocol: as §1
The nature of test [6]: Cytotoxicity agaisnt human KB-3-1 cells by SRB assay. A digest of the protocol: as §1
Test [7] has as its system A549. Nature of the test: Cytotoxicity agaisnt human A549 cells by SRB assay. A digest of the protocol:
as §1

In test [8] the test system is HT-29. Briefly: Cytotoxicity agaisnt human HT29 cells by SRB assay. A digest of the protocol: as §1
Test [9] concerns KB. Nature of the test: Cytotoxicity agaisnt vincristine-resistant human KB cells by SRB assay. The method, boiled down: as §1
In test [10] the test system is HCT-116. Nature of the test: Cytotoxicity agaisnt human HCT116 cells by SRB assay. A digest of the protocol: as §1
A short description of test [11]: Cytotoxicity agaisnt human Rh30 cells by SRB assay. The following applies: SJRH30. The method, boiled down:
as §1

As a reminder, the IC50 is the concentration at which inhibition is half-maximal. Higher therefore signals lower potency.

As to `Cc1ccccc1S(=O)(=O)NC(C1=CC(=O)c2c(O)ccc(O)c2C1=O)C(C)C` (centres undefined), the half-inhibitory concentration (IC50) stood at 190 nM in [1] and 790 nM in [2].
For `COc1ccc(S(=O)(=O)NC(C)C2=CC(=O)c3c(O)ccc(O)c3C2=O)cc1` (centres undefined) the same measures were 20 nM and 3760 nM.
Consider `CC(NS(=O)(=O)c1ccccc1Br)C1=CC(=O)c2c(O)ccc(O)c2C1=O` (centres undefined), for which the half-maximal inhibitory concentration (IC50) in [1] was 120 nM; in test [2], 6200 nM. In addition, in test [3], the outcome was Active.
As to `CCOC(=O)c1ccc(S(=O)(=O)NC(C2=CC(=O)c3c(O)ccc(O)c3C2=O)C(C)C)cc1` (centres undefined), the IC50 was 150 nM in [1]; 18200 nM in test [4]; 4700 nM in test [5]; 11800 nM in [6]; 11400 nM in test [7]; 2800 nM in test [8]. Also, the IC50 in test [2] was found to be 850 nM; in [9], 13200 nM; in test [10], 3800 nM; in test [11], 2600 nM.
Consider `Cc1ccc(S(=O)(=O)NC(C2=CC(=O)c3c(O)ccc(O)c3C2=O)C(C)C)cc1` (centres undefined), for which, in test [2], the half-maximal inhibitory concentration (IC50) turned out to be 4850 nM.
As to `Cc1ccccc1S(=O)(=O)NC(C)C1=CC(=O)c2c(O)ccc(O)c2C1=O` (centres undefined), the IC50 in [1] was determined as 70 nM; in test [2], 4490 nM. The outcome in [3] was Active.
On the same counts, the results for `CC(NS(=O)(=O)c1cccc(Br)c1)C1=CC(=O)c2c(O)ccc(O)c2C1=O` (centres undefined) are 160 nM, 6350 nM and “Active”.
As to `CC(NS(=O)(=O)c1ccc(Br)cc1)C1=CC(=O)c2c(O)ccc(O)c2C1=O` (centres undefined), the IC50 in [1] turned out to be 100 nM; in test [2], 5210 nM.
Take `CC(NS(=O)(=O)c1ccc(Cl)cc1)C1=CC(=O)c2c(O)ccc(O)c2C1=O` (centres undefined): the IC50 turned out to be 250 nM in test [1]; 19900 nM in [4]; 4500 nM in test [5]; 6900 nM in test [6]; 8300 nM in [7]; 1300 nM in test [8]. In addition, the half-maximal inhibitory concentration (IC50) in [2] amounted to 810 nM; in test [9] it was 12400 nM; in test [10], 3200 nM; in test [11], 1900 nM. Besides, the result in test [3] was Active.
For `CC(C)C(NS(=O)(=O)c1ccc(F)cc1)C1=CC(=O)c2c(O)ccc(O)c2C1=O` (centres undefined), inhibition in test [2] was half-maximal at 6650 nM (IC50).
As to `CC(C)C(NS(=O)(=O)c1ccccc1Br)C1=CC(=O)c2c(O)ccc(O)c2C1=O` (centres undefined), the IC50 in test [1] is 340 nM; in test [2], 8310 nM.
On the same counts, the results for `COc1ccc(S(=O)(=O)NC(C)C2=CC(=O)c3c(O)ccc(O)c3C2=O)c(OC)c1` (centres undefined) are 500 nM and 19500 nM.
For `CCOC(=O)c1ccc(S(=O)(=O)NC(C)C2=CC(=O)c3c(O)ccc(O)c3C2=O)cc1` (centres undefined), the 50% inhibitory concentration (IC50) in test [1] amounted to 120 nM; in [2], 2260 nM.
In test [2], `COc1ccc(S(=O)(=O)NC(C2=CC(=O)c3c(O)ccc(O)c3C2=O)C(C)C)cc1` (centres undefined) came in with an IC50 of 8950 nM. This lies in the single-digit micromolar range.
Take `CC(NS(=O)(=O)c1ccc(F)cc1)C1=CC(=O)c2c(O)ccc(O)c2C1=O` (centres undefined): the figures for the half-inhibitory concentration (IC50) in [1] and in [2] were 90 nM and 6410 nM, respectively.
`CC(C)C(NS(=O)(=O)c1ccc(Cl)cc1)C1=CC(=O)c2c(O)ccc(O)c2C1=O` (centres undefined): the IC50 in [2] was found to be 8650 nM.
On to `CC(C)=CC[C@@H](O)C1=CC(=O)c2c(O)ccc(O)c2C1=O` [SHIKONIN], for which the values for the IC50 in [1] and in test [2] were 440 nM and 13400 nM, respectively. Besides, in test [3], the outcome was Active.
Consider `CC(=O)c1ccc(S(=O)(=O)NC(C)C2=CC(=O)c3c(O)ccc(O)c3C2=O)cc1` (centres undefined), for which the IC50 in test [1] is 260 nM; in test [2], 5760 nM.
For `CC(=O)c1ccc(S(=O)(=O)NC(C2=CC(=O)c3c(O)ccc(O)c3C2=O)C(C)C)cc1` (centres undefined) the same measures were 110 nM and 3820 nM.
On the same counts, the results for `COc1cc([C@@H]2c3cc4c(cc3[C@@H](O)[C@H]3COC(=O)[C@H]23)OCO4)cc(OC)c1O` [4'-DEMETHYLEPIPODOPHYLLOTOXIN] are 820 nM and 980 nM.
For `COc1ccc(S(=O)(=O)NC(C2=CC(=O)c3c(O)ccc(O)c3C2=O)C(C)C)c(OC)c1` (centres undefined) the same measures were 400 nM and 2750 nM.
`CC(C)C(NS(=O)(=O)c1ccc(Br)cc1)C1=CC(=O)c2c(O)ccc(O)c2C1=O` (centres undefined) registered an IC50 in [2] of 7650 nM.
Regarding `CC(C)C(NS(=O)(=O)c1cccc(Br)c1)C1=CC(=O)c2c(O)ccc(O)c2C1=O` (centres undefined), the half-maximal inhibitory concentration (IC50) in test [1] amounted to 790 nM; in test [2], 860 nM.
For `Cc1ccc(S(=O)(=O)NC(C)C2=CC(=O)c3c(O)ccc(O)c3C2=O)cc1` (centres undefined) the same measures were 30 nM and 5340 nM.
